Results taken from ChEMBL document CHEMBL1124663, “Design, synthesis, antineoplastic activity, and chemical properties of bis(carbamate) derivatives of 4,5-bis(hydroxymethyl)imidazole” (J Med Chem, 1989).

Tests used:
Mus musculus [1] = experiment: Body weight difference (BWD) of test animals administered with 50 mg/kg compound is determined on day 5 for L1210 tumor cells; format: functional
Procedure, shortened: (§1)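 L1210 leukaemia: 10^5 cells implanted ip on day 0 in mice. Freshly prepared saline suspension given ip once daily on days 1–5. Body weight difference in g (treated minus control) taken as day 5 minus day 1. Six animals per dose.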

Mus musculus [2] = experiment: Body weight difference (BWD) of test animals administered with 25 mg/kg compound is determined on day 14 for M5076 minus 1 tumor cells; format: functional
Procedure, shortened: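 M5076 sarcoma: 10^6 cells inoculated ip on day 0 in B6C3F1 mice. Fresh saline suspension dosed ip every fourth day, on days 1, 5, 9 and 13. Body weight difference in g (treated minus control) taken as day 14 minus day 1. Ten mice per group.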

Mus musculus [3] = experiment: Body weight difference (BWD) of test animals administered with 25 mg/kg compound is determined on day 5 for L1210 tumor cells; format: functional; procedure, shortened: as §1
Mus musculus [4] = experiment: Body weight difference (BWD) of test animals administered with 100 mg/kg compound is determined on […] tumor cells; format: functional
Procedure, shortened: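 MX-1 human mammary xenograft: solid tumour fragment (1 mm3, 0.5 mg) placed as a subrenal capsule implant on day 0 in NCR-nu mice. Fresh saline suspension dosed ip on days 1, 5 and 9. Body weight difference in g (treated minus control) recorded. Assay evaluated on day 11. Six mice per group.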

Mus musculus [5] = experiment: Body weight difference (BWD) of test animals administered with 100 mg/kg compound is determined on day 5 for L1210 tumor cells; format: functional; procedure, shortened: as §1
Mus musculus [6] = experiment: Body weight difference (BWD) of test animals administered with 12.5 mg/kg compound is determined on day 5 for L1210 tumor cells; format: functional; procedure, shortened: as §1
Mus musculus [7] = experiment: Body Weight Difference (BWD) of test animals administered with 25 mg/kg compound is determined on day 5 for P388 tumor cells; format: functional
Procedure, shortened: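 P388 leukaemia: about 10^6 cells in ascitic fluid inoculated ip on day 0 (CD2F1 mice). Compound given ip in normal saline as a freshly prepared solution or suspension, once daily on days 1–5. Treated-minus-control body weight difference in g, taken as day 5 minus day 1 weight. Groups of six.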

Mus musculus [8] = experiment: Ability of 200 mg/kg of compound to kill M5076 tumor cells in mice is expressed as the log of the tumor cell population at the onset of treatment minus the log of the tumor cell population at the end of treatment; format: functional
Procedure, shortened: (§2)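 M5076 sarcoma, 10^6 cells ip on day 0 in B6C3F1 mice. Drug given ip as a fresh saline suspension every fourth day (days 1, 5, 9, 13). % T/C is median survival of treated versus control mice, counting long-term survivors. Cures are 60-day survivors. Log cell kill is derived from this.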

Mus musculus [9] = experiment: Ability of 100 mg/kg of compound to kill M5076 tumor cells in mice is expressed as the log of the tumor cell population at the onset of treatment minus the log of the tumor cell population at the end of treatment; format: functional; procedure, shortened: as §2
Mus musculus [10] = experiment: The toxicity day was evaluated on day 5 for L1210 tumor cells of test animals dosed with 12.5 mg/kg of compound; 6/6; format: functional
Procedure, shortened: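 L1210 leukaemia, 10^5 cells, implanted ip on day 0. Freshly prepared saline suspension dosed ip daily on days 1-5. Toxicity evaluated on day 5 as survivors over animals in the initial test group.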

Mus musculus [11] = experiment: Toxicity day evaluation was carried out on day 5 for animal dosed with 100 mg/kg compound; 6/6; format: organism-based; design: dose 100 mg/kg; details: in vivo
Mus musculus [12] = experiment: Toxicity day evaluation was carried out on day 5 for animal dosed with 50 mg/kg compound; 6/6; format: organism-based; design: dose 50 mg/kg; details: in vivo
Mus musculus [13] = experiment: The percent of the median survival time of test mice compared to control mice, administered with 12.5 mg/kg compound on day 5 for L1210 tumor cells; format: functional
Procedure, shortened: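 L1210 leukemia, 10^5 cells implanted ip on day 0. Drug given ip daily on days 1-5 as a saline suspension freshly prepared before each injection. Read-out is median survival of treated versus control mice (% T/C), and log cell kill is derived from it.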

Mus musculus [14] = experiment: Ability of 25 mg/kg of compound to kill M5076 tumor cells in mice is expressed as the log of the tumor cell population at the onset of treatment minus the log of the tumor cell population at the end of treatment; format: functional; procedure, shortened: as §2
Mus musculus [15] = experiment: The percent of the median survival time of test mice compared to control mice is % T/C which refers to tumor size in this case. It is determined for mice administered with 100 mg/kg compound on day 11 for MX-1 tumor cells; format: functional; details: route intraperitoneal
Procedure, shortened: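 Human MX-1 mammary xenograft, a 1 mm3 (0.5 mg) tumor fragment implanted under the renal capsule of NCR-nu mice on day 0. Drug given ip as a fresh saline suspension on days 1, 5 and 9. Tumor size is assessed on day 11. A negative % T/C is percent shrinkage relative to the initial implant. Survivors in the toxicity group are […].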

Mus musculus [16] = experiment: The percent of the median survival time of test mice compared to control mice is % T/C. It is determined for mice administered with 100 mg/kg compound on day 0 for LOX 1 tumor cells.; format: functional; details: route intraperitoneal
Mus musculus [17] = experiment: The percent of the median survival time of test mice compared to control mice is % T/C. It is determined for mice administered with 25 mg/kg compound on day 0 for LOX 1 tumor cells.; format: functional; details: route intraperitoneal
Mus musculus [18] = experiment: Ability of 6.25 mg/kg of compound to kill tumor cells in mice is expressed as the log of the tumor cell population at the onset of treatment minus the log of the tumor cell population at the end of treatment; format: functional
Mus musculus [19] = experiment: The toxicity day was evaluated on day 0 for LOX tumor cells of test animals dosed with 100 mg/kg of compound; 6/6; format: functional
Mus musculus [20] = experiment: The toxicity day was evaluated on day 0 for LOX tumor cells of test animals dosed with 200 mg/kg of compound; 3/6; format: functional
Mus musculus [21] = experiment: The toxicity day was evaluated on day 0 for LOX tumor cells of test animals dosed with 50 mg/kg of compound; 6/6; format: functional
Mus musculus [22] = experiment: The toxicity day was evaluated […] for M5076 minus 1 tumor cells of test animals dosed with 200 mg/kg of compound; 10/10; format: functional
Procedure, shortened: (§3)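 M5076 sarcoma, 10^6 cells, inoculated ip into B6C3F1 mice on day 0. Fresh saline suspension given ip every fourth day (days 1, 5, 9, 13). Toxicity survivors were scored on day 5 as survivors over initial group. Body-weight difference was day 14 minus day 1.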

Mus musculus [23] = experiment: The toxicity day was evaluated […] for M5076 minus 1 tumor cells of test animals dosed with 25 mg/kg of compound; 10/10; format: functional; procedure, shortened: as §3
Mus musculus [24] = experiment: The percent of the median survival time of test mice compared to control mice, administered with 25 mg/kg compound on day 14 for M5076 minus 1 tumor cells; format: functional; procedure, shortened: as §2
Mus musculus [25] = experiment: Body weight difference (BWD) of test animals administered with 50 mg/kg compound is determined on day 10 for LOX tumor cells.
Mus musculus [26] = experiment: Body weight difference (BWD) of test animals administered with 25 mg/kg compound is determined on day 10 for LOX tumor cells.
Mus musculus [27] = experiment: Body weight difference (BWD) of test animals administered with 200 mg/kg compound is determined on day 10 for LOX tumor cells.

`CNC(=O)OCc1nc(SC)n(C)c1COC(=O)NC` gave a BWD (Mus musculus [1]) of -0.5 g, a BWD (Mus musculus [2]) of -2 g and a BWD (Mus musculus [3]) of 0 g. For the same molecule, the BWD (Mus musculus [4]) was -2.7 g, the BWD (Mus musculus [5]) was -1.9 g and the BWD (Mus musculus [6]) was -0.2 g. The BWD (Mus musculus [7]) was -1.4 g, the KE (Mus musculus [8]) was 0.98 and the KE (Mus musculus [9]) was -0.34. For the same molecule, the “Survivors / animals tested” value (Mus musculus [10]) was 6, the “Survivors / animals tested” value (Mus musculus [11]) was 6 and the “Survivors / animals tested” value (Mus musculus [12]) was 6. It also gave a T/C (Mus musculus [13]) of 103%, a KE (Mus musculus [14]) of -1.51 and a T/C (Mus musculus [15]) of -73%. For the same molecule, the T/C (Mus musculus [16]) was 365%, the T/C (Mus musculus [17]) was 219% and the KE (Mus musculus [18]) was -0.83. For the same molecule, the “Survivors / animals tested” value (Mus musculus [19]) was 6, the “Survivors / animals tested” value (Mus musculus [20]) was 3 and the “Survivors / animals tested” value (Mus musculus [21]) was 6. The “Survivors / animals tested” value (Mus musculus [22]) was 10, the “Survivors / animals tested” value (Mus musculus [23]) was 10 and the T/C (Mus musculus [24]) was 122%. For the same molecule, the BWD (Mus musculus [25]) was -3.3 g, the BWD (Mus musculus [26]) was -3 g and the BWD (Mus musculus [27]) was -11.5 g.
